Assay results reported in publication PMC5253108 (European journal of medicinal chemistry, 2016).
Where two headings read alike, the source gives them in different places.

Assays:
Swiss Webster mice [1] = conditions: published previously; cited from earlier work
[2] = In vitro liver microsomal stability; assay type: in vitro ADME, mouse; conditions: mouse liver microsomes, 1 h
HepG2 liver cells = assay: In vitro cytotoxicity, Cell-Titer Glo viability, HepG2; assay type: cell-based; conditions: 48 hours
[3] = system: ovalbumin (S/C) BALB/c mice; conditions: given repeatedly over five days; listed as ethyl ester of XHE-III-74; cited from earlier work
[4] = mouse, cited from earlier work
HEK293 kidney cells = assay type: cell-based; conditions: 48 hours, Cell-Titer Glo
[5] = system: guinea pig tracheal rings; conditions: cited from earlier work
[6] = system: BEAS2B lung epithelial cells; assay: In vitro cytotoxicity, Cell-Titer Glo viability, BEAS2B; assay type: cell-based; conditions: 48 hours
rats = assay: Sensorimotor impairment in rats; assay type: in vivo, rat; conditions: 15 mg/kg, unpublished results
[7] = In vitro liver microsomal stability; assay type: in vitro ADME; conditions: liver microsomes
airway smooth muscle = conditions: cited from earlier work
mice = conditions: aerosol delivery in mice; cited from earlier work
[8] = system: murine house dust mite model of asthma; conditions: cited from earlier work
[9] = system: ovalbumin (S/C) BALB/c mice; assay type: in vivo, mouse; conditions: 40 mg/kg i.p. for 5 days, 12.5 mg/ml methacholine challenge, p<0.05
Outline: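 BALB/c mice were sensitized by ovalbumin injections (2 mg/kg/d in 2 mg alum, days 0, 7, 14) and challenged intranasally with ovalbumin (1.6 mg/kg/d, days 23–27); controls were saline-challenged. Test compound was given i.p. twice daily during the challenge period. Conscious mice had non-invasive sRaw measured after 1 min aerosolized PBS or methacholine (1.56–12.5 mg/mL), averaged over 3 min. Analysis used two-way repeated-measures ANOVA with Bonferroni post-test.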

Swiss Webster mice [10] = assay: Rotarod assay of sensorimotor coordination in mice; conditions: 40 mg/kg i.p., Swiss Webster mice, 10, 30 and 60 min
[11] = system: guinea pig tracheal rings; conditions: 50 µM compound, substance P contracted rings
α4β3γ2 GABAAR = α4β3γ2 GABAAR (Homo sapiens, UniProt P18507+P48169); assay: GABA induced current potentiation, α4β3γ2 GABAAR; assay type: biochemical; conditions: 1 µM compound, GABA EC20 concentration
α4β3γ2 GABAAR, sequence (P48169 36-554): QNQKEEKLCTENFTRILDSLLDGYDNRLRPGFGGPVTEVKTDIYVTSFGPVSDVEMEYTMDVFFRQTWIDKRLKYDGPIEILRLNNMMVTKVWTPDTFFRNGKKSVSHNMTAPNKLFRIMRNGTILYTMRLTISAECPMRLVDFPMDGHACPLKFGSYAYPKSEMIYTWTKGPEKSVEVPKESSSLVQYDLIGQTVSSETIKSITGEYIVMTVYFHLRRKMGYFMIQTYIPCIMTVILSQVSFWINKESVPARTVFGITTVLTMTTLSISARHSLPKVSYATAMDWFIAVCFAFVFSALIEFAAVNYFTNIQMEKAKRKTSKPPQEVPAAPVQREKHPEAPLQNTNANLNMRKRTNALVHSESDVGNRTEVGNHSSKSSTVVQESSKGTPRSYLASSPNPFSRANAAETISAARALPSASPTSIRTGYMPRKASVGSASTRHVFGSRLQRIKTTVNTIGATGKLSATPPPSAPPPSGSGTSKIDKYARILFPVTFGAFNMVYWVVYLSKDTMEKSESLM
α4β3γ2 GABAAR, sequence (P28472 26-473 partner): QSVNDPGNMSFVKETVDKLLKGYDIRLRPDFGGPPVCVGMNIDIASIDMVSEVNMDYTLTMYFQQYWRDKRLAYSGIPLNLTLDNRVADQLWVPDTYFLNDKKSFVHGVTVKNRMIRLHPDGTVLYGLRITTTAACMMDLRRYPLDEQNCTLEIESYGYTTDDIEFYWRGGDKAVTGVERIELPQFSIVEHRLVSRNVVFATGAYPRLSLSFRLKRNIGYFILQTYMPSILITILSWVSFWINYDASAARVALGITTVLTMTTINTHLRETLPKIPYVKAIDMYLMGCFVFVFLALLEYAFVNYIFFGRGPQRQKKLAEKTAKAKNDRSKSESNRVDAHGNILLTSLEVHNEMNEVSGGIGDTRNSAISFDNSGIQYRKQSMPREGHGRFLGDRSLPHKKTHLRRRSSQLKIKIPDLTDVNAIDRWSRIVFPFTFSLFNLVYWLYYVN
α4β3γ2 GABAAR, sequence (P18507 40-475): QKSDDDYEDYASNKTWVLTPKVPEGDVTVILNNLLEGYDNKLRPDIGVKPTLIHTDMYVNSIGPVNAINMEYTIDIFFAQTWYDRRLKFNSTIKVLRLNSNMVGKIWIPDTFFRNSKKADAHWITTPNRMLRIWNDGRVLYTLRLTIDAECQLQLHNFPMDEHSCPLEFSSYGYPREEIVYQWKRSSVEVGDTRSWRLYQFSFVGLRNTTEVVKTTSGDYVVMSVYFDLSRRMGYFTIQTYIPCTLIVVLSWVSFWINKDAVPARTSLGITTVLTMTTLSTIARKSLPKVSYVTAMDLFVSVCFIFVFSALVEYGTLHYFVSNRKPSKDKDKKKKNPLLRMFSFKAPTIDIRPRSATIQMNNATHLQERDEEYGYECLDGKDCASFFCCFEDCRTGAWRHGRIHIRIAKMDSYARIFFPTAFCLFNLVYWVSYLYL

[12] = Pharmacokinetic study in mice; assay type: in vivo, mouse; conditions: mouse

Row | Structure (SMILES) | sensorimotor impairment on rotarod (Swiss Webster mice [1]) | loss at 1 h in mouse liver microsomes [2] | Toxicity in HEPG2 (Liver) LD50 (HepG2 liver cells) | airway hyperresponsiveness in ovalbumin S/C asthma model [3] | AUC for lung exposure ([4]; same dose as 16, lung) | t1/2 ([4]; same dose as 16) | Toxicity in HEK293 (Kidney) LD50 (HEK293 kidney cells) | airway muscle constriction caused by substance P [5] | Toxicity in BEAS 2B (Lung) LD50 [6] | sensorimotor impairment in rats (rats) | stability in the presence of human liver microsomes [7] | relaxation of pre-contracted airway smooth muscle (airway smooth muscle) | airway hyperresponsiveness after aerosol delivery (mice) | airway resistance in murine house dust mite model [8] | specific airway resistance (sRAW) vs vehicle, 5 day treatment [9] | sensorimotor impairment on rotarod (Swiss Webster mice [10]) | time to airway smooth muscle relaxation effect [11] | potentiation of GABA induced current, α4β3γ2 GABAAR (α4β3γ2 GABAAR) | blood brain barrier penetration ([12]; 5 mg/kg i.p.) | AUC ([12]; lung, ip, 5 mg/kg)
1 | CCOC(=O)c1ncn2c1[C@@H]1CCCN1C(=O)c1cc(OC)ccc1-2 [Compound 5] | weakly induced sensorimotor impairment | less than 20% | >400 µM | reduced airway hyperresponsiveness | 4516 ng·min/mL | 16.3 min | >400 µM | significantly reduced airway muscle constriction | >400 µM |  |  |  |  |  |  |  |  |  |  | 
2 | COc1ccc2c(c1)C(=O)N1CCC[C@H]1c1c(C(=O)OC(C)(C)C)ncn1-2 [Compound 7, (S)-tert-Butyl-7-methoxy-9-oxo-11,12,13,13a-tetrahydro-9H-benzo[e]imidazo[5,1-c]pyrrolo[1,2-a][1,4]diazepine-1-carboxylate] |  |  | >400 µM |  |  |  | >100 µM | significantly reduced airway muscle constriction | >200 µM | induced sensorimotor impairment | stable | relaxed pre-contracted airway smooth muscle | reduces airway hyperresponsiveness | reduced airway resistance |  |  |  |  |  | 
3 | COc1ccc2c(c1)C(=O)N1CCC[C@H]1c1c(C(=O)N(C)C)ncn1-2 [Compound 16] |  | less than 20% | >400 µM |  |  |  | >400 µM |  | >400 µM |  |  |  |  |  | significant reduction in sRAW | did not induce sensorimotor impairment | ≤ 15 min | 319% | did penetrate the blood brain barrier | 12.7 ng·h/mL
